Experiments:
[1] = test system: diaminopeptidyl peptidase-4 (DPP4); conditions: removal of the N-terminal two amino acids; ref Lovshin & Drucker 2009; cited from earlier work
[2] = test system: NEP 24.11, known as neprilysin; conditions: products include GLP1(28–36)amide; ref Hupe-Sodmann et al. 1995; cited from earlier work
INS-1 cells [3] = assay: Mitochondrial cytochrome c release; format: cell-based; conditions: 18.25 μM t-BHP alone, 72 h, Fig. 4A
Outline: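 INS-1 cells (100 000/well) were left untreated, given 18.25 μM t-BHP alone, or given t-BHP with 10 μM test compound for 72 h. They were processed according to the kit protocol, with cytochrome c labelled by FITC and nuclei by DAPI. Fluorescence microscopy followed, scoring loss of green signal as cytochrome c release.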

INS-1 cells [4] = assay: Pan caspase activity; format: cell-based; conditions: 18.25 μM t-BHP alone, compared with the control group, Fig. 4C
INS-1 cells [5] = assay: JC-1 Mitochondrial Membrane Potential Assay; format: cell-based; conditions: 18.25 μM t-BHP alone, 48 h, Fig. 2C

Compound | T1/2 of modification to GLP1(9–36)amide by DPP4 [1] [min] | cleavage by NEP 24.11 [2] | cytochrome c release, stressor alone (INS-1 cells [3]) | caspase activity, stressor alone (INS-1 cells [4]) | mitochondrial potential, stressor alone (INS-1 cells [5])
GLP1(7–36)amide: 30 amino acid insulinotropic form of GLP1, known GLP1 receptor agonist | 1 to 2 | cleaves GLP1(7–36)amide into several smaller peptides |  |  | 
CC(C)(C)OO [t-BHP, tert-butyl hydro-peroxide] |  |  | stimulated cytochrome c release | significant increase in caspase-3 activity | loss of mitochondrial potential

From publication PMC4096040 (The Journal of endocrinology, 2012)
